Experimental findings from ChEMBL document CHEMBL3616436, “Synthesis, cytotoxicity and antimicrobial activity of thiourea derivatives incorporating 3-(trifluoromethyl)phenyl moiety” (Eur J Med Chem, 2015) are described below.

≈ marks a conversion by molar mass, not a printed value. Calls of active or inactive are those of the source. No cut-off for these calls is given here.

Broadly, the inhibition is the percentage by which the read-out fell short of the control. One may read the CC50 as the concentration that lowers cell viability or growth by half. Lower therefore signals harm at low concentration. In general, IC50 refers to the point on the concentration scale where inhibition reaches its midpoint. Read a low IC50 as higher potency.

Assay [1] has as its target T1, DNA topoisomerase 4 (Staphylococcus epidermidis) (UniProt Q5HPI6+Q5HPI5). The assay is described as follows: Inhibition of decatenation activity of DNA topoisomerase 4 in Staphylococcus epidermidis ATCC 35984 using kDNA as substrate at 1 to 4 ug/ml after 1 hr using ethidium bromide staining by agarose gel electrophoresis. The assay is classed as protein assay.
Assay [2] concerns the target T2, Topoisomerase IV (Staphylococcus aureus) (UniProt P0C1U9+P0C1S7). The assay is described as follows: Inhibition of decatenation activity of DNA topoisomerase 4 in hospital methicillin-resistant Staphylococcus aureus 54/05 using kDNA as substrate at 1 to 4 ug/ml after 1 hr using ethidium bromide staining by agarose gel electrophoresis. It is filed as protein-complex assay.

The target in assay [3] is T1, DNA topoisomerase 4 (Staphylococcus epidermidis). The assay is described as follows: Inhibition of decatenation activity of DNA topoisomerase 4 in hospital methicillin-resistant Staphylococcus epidermidis 63/04 using kDNA as substrate at 1 to 4 ug/ml after 1 hr using ethidium bromide staining by agarose gel electrophoresis. It is filed as protein assay.
Assay [4] deals with T2, Topoisomerase IV (Staphylococcus aureus). The assay is described as follows: Inhibition of decatenation activity of DNA topoisomerase 4 in Staphylococcus aureus ATCC 25923 using kDNA as substrate at 32 ug/ml after 1 hr using ethidium bromide staining by agarose gel electrophoresis. The assay is classed as protein-complex assay. An outline of the steps: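 Kit-supplied S. aureus topoisomerase IV, 1 U, with 200 ng kDNA in the supplied assay buffer. Reactions ran 30 min at 37 °C with compound at 1, 4 or 32 µg/ml. They were stopped with STEB and extracted with chloroform/isoamyl alcohol (24:1). Products were run on 1% agarose in TAE for 1 h at 120 V and visualised with ethidium bromide under UV. Controls were no-enzyme, no-compound and ±DMSO.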

The next assay relates to CCRF-CEM. Kind of assay: Cytotoxicity against human CCRF-CEM cells after 96 hrs by MTT assay. It is filed as functional. A digest of the protocol: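 Leukaemia/lymphoma lines seeded at 1×10^5 cells/ml in RPMI-1640 with 10% FCS and penicillin/streptomycin; incubated with serial dilutions at 37°C, 5% CO2; viability by MTT after 96 h; value is concentration reducing proliferation by 50%, with untreated controls undergoing at least three rounds of multiplication.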
A general note: Tetrazolium assays rely on reduction of a dye to a coloured formazan, in cell work by metabolically active cells.

For assay [5], the target named is T2, Topoisomerase IV (Staphylococcus aureus). The assay is described as follows: Inhibition of decatenation activity of DNA topoisomerase 4 in hospital methicillin-resistant Staphylococcus aureus 54/05 using kDNA as substrate at 32 ug/ml after 1 hr using ethidium bromide staining by agarose gel electrophoresis. The assay is classed as protein-complex assay.
For assay [6] the target is unchanged. The assay is described as follows: Inhibition of decatenation activity of DNA topoisomerase 4 in Staphylococcus aureus ATCC 6538 using kDNA as substrate at 32 ug/ml […] using ethidium bromide staining by agarose gel electrophoresis. It is filed as protein-complex assay.
For assay [7] the target is unchanged. Kind of assay: Inhibition of decatenation activity of DNA topoisomerase 4 in hospital methicillin-resistant Staphylococcus aureus 53/05 using kDNA as substrate at 1 to 4 ug/ml after 1 hr using ethidium bromide staining by agarose gel electrophoresis. The assay is classed as protein-complex assay.
For assay [8] the target is unchanged. Kind of assay: Inhibition of decatenation activity of DNA topoisomerase 4 in hospital methicillin-resistant Staphylococcus aureus 81/05 using kDNA as substrate at 32 ug/ml after 1 hr using ethidium bromide staining by agarose gel electrophoresis. It is filed as protein-complex assay. A digest of the protocol: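 Enzyme was S. aureus topoisomerase IV from a commercial decatenation kit, with kinetoplast DNA as substrate (1 U per 200 ng kDNA) in the supplied buffer. Compound was present at 1, 4 or 32 µg/ml, 30 min at 37 °C. Reactions were stopped with STEB and extracted with chloroform/isoamyl alcohol, then run on 1% agarose in TAE for 1 h at 120 V and stained with ethidium bromide. No-enzyme and DMSO controls were included.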

The target in assay [9] is T1, DNA topoisomerase 4 (Staphylococcus epidermidis). Kind of assay: Inhibition of decatenation activity of DNA topoisomerase 4 in hospital methicillin-resistant Staphylococcus epidermidis 76/04 using kDNA as substrate at 32 ug/ml after 1 hr using ethidium bromide staining by agarose gel electrophoresis. The assay is classed as protein assay.
Assay [10] addresses T2, Topoisomerase IV (Staphylococcus aureus). Kind of assay: Inhibition of decatenation activity of DNA topoisomerase 4 in Staphylococcus aureus ATCC 6538 using kDNA as substrate at 1 to 4 ug/ml […] using ethidium bromide staining by agarose gel electrophoresis. It is filed as protein-complex assay.
In assay [11] the target is T1, DNA topoisomerase 4 (Staphylococcus epidermidis). Kind of assay: Inhibition of decatenation activity of DNA topoisomerase 4 in hospital methicillin-resistant Staphylococcus epidermidis 76/04 using kDNA as substrate at 1 to 4 ug/ml after 1 hr using ethidium bromide staining by agarose gel electrophoresis. The assay is classed as protein assay.
Assay [12] addresses T2, Topoisomerase IV (Staphylococcus aureus). The assay is described as follows: Inhibition of decatenation activity of DNA topoisomerase 4 in hospital methicillin-resistant Staphylococcus aureus 522/11 using kDNA as substrate at 1 to 4 ug/ml after 1 hr using ethidium bromide staining by agarose gel electrophoresis. The assay is classed as protein-complex assay.
The test system of assay [13] is Staphylococcus epidermidis. The assay is described as follows: Inhibition of biofilm formation in Staphylococcus epidermidis 31/04 at 4 ug/ml after 24 hrs using MTT staining by spectrophotometer analysis. It is filed as functional. The conditions noted are these: 31/04, 24 h. An outline of the steps: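 Methicillin-resistant hospital isolates or ATCC strains of S. epidermidis were grown overnight in tryptone soy broth with 0.5% glucose. Inoculum of 10^7 CFU/mL was mixed 1:1 with compound in TSB-glucose and incubated 24 h at 37 °C. Non-adherent cells were washed off with PBS, and wells were stained with MTT (0.5% in PBS) for 2 h at 37 °C. Stain was solubilized in DMSO/glycine buffer and read at A554. Inhibition is relative to drug-free control; quadruplicates.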

Assay [14] deals with Staphylococcus epidermidis. The assay is described as follows: Inhibition of biofilm formation in Staphylococcus epidermidis 24/04 after 24 hrs using MTT staining by spectrophotometer analysis. The conditions noted are these: 24/04, 24 h. The assay is classed as functional, organism-based.
Assay [15] deals with T2, Topoisomerase IV (Staphylococcus aureus). Kind of assay: Inhibition of decatenation activity of DNA topoisomerase 4 in Staphylococcus aureus NCTC 4163 using kDNA as substrate at 1 to 4 ug/ml […] using ethidium bromide staining by agarose gel electrophoresis. The assay is classed as protein-complex assay.
The target in assay [16] is T1, DNA topoisomerase 4 (Staphylococcus epidermidis). The assay is described as follows: Inhibition of decatenation activity of DNA topoisomerase 4 in Staphylococcus epidermidis ATCC 12228 using kDNA as substrate at 1 to 4 ug/ml after 1 hr using ethidium bromide staining by agarose gel electrophoresis. It is filed as protein assay.
Assay [17] relates to Staphylococcus epidermidis. The assay is described as follows: Inhibition of biofilm formation in Staphylococcus epidermidis 31/04 after 24 hrs using MTT staining by spectrophotometer analysis. The assay is classed as functional, organism-based. The conditions noted are these: 31/04, 24 h.
The target in assay [18] is T1, DNA topoisomerase 4 (Staphylococcus epidermidis). Kind of assay: Inhibition of decatenation activity of DNA topoisomerase 4 in Staphylococcus epidermidis ATCC 12228 using kDNA as substrate at 32 ug/ml after 1 hr using ethidium bromide staining by agarose gel electrophoresis. The assay is classed as protein assay.
Assay [19] has the same target. The assay is described as follows: Inhibition of decatenation activity of DNA topoisomerase 4 in hospital methicillin-resistant Staphylococcus epidermidis 23/04 using kDNA as substrate at 32 ug/ml after 1 hr using ethidium bromide staining by agarose gel electrophoresis. It is filed as protein assay.
For assay [20], the system named is Staphylococcus epidermidis. The assay is described as follows: Inhibition of biofilm formation in Staphylococcus epidermidis ATCC 35984 after 24 hrs using MTT staining by spectrophotometer analysis. The conditions noted are these: ATCC 35984, 24 h. The assay is classed as functional, organism-based. A digest of the protocol:
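Biofilm was grown for 24 h at 37 °C in TSB with 0.5% glucose from 10^7 CFU/mL inoculum, mixed 1:1 with compound. Final concentrations were 0.125–4 or 0.25–8 µg/ml. Wells were PBS-washed and MTT-stained for 2 h at 37 °C, solubilized in DMSO/glycine buffer and read at 554 nm. IC50 (50% inhibition of biofilm formation) was taken from the dose-response curve; quadruplicates.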

Assay [21] has as its target T2, Topoisomerase IV (Staphylococcus aureus). Kind of assay: Inhibition of decatenation activity of DNA topoisomerase 4 in Staphylococcus aureus ATCC 29213 using kDNA as substrate at 32 ug/ml […] using ethidium bromide staining by agarose gel electrophoresis. The assay is classed as protein-complex assay.

T1 sequence (Q5HPI5 whole entry, looked up): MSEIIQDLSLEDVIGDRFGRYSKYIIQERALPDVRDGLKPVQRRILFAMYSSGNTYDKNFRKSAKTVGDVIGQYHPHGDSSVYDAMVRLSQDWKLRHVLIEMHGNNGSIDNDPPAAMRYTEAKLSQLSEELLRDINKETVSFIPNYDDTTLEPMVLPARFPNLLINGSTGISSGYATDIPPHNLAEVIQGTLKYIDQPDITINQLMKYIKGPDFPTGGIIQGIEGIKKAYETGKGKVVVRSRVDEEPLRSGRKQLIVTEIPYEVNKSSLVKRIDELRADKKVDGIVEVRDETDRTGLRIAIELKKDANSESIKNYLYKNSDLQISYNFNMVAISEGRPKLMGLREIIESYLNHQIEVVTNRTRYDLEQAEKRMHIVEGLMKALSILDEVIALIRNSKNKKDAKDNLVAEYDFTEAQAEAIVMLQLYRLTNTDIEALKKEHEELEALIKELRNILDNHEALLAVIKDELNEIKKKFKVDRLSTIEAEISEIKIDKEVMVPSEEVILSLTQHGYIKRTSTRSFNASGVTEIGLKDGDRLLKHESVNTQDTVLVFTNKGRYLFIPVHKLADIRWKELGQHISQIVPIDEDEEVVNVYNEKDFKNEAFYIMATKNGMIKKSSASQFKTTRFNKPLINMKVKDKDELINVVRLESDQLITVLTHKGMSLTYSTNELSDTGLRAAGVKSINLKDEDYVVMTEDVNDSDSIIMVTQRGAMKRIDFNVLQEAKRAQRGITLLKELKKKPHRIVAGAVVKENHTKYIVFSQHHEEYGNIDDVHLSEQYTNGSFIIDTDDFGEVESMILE
T1 sequence (Q5HPI6 whole entry, looked up): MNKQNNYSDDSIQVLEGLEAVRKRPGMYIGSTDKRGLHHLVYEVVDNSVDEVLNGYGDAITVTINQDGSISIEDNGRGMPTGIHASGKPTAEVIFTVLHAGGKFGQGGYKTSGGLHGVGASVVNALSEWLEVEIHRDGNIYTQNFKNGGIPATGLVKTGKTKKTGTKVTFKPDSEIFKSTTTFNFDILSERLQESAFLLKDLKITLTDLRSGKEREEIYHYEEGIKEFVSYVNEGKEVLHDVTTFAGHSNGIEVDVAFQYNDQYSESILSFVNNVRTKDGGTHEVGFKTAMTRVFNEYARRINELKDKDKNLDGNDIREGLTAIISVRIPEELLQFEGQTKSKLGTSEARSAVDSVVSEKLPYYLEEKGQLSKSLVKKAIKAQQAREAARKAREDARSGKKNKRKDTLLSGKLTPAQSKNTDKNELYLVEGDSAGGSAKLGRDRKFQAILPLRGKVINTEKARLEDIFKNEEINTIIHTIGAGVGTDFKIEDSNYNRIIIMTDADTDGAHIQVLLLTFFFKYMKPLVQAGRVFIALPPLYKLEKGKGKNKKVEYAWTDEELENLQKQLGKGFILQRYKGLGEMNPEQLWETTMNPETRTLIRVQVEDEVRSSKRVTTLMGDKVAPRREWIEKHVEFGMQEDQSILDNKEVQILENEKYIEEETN

Regarding `Fc1ccc(NC(=S)Nc2cccc(C(F)(F)F)c2)cc1Cl`, the inhibition entry in assay [1], in assay [2], in assay [3], in assay [4], in assay [5] and in [6] was “Active” throughout. For the same compound, the inhibition entry in assay [7], in [8], in assay [9], in assay [10], in [11] and in assay [12] was “Active” throughout. Also, the inhibition result in [15], in assay [16], in assay [18], in assay [19] and in assay [21] was “Active” in each case. The compound further returned a CC50 in the assay with CCRF-CEM of 7 µM. For the same compound, the inhibition at 4 µg/mL in assay [13] came to 77.1%. In addition, the IC50 was found to be 1.59 µg/mL (≈ 4.56 µM) in [14], 1.18 µg/mL (≈ 3.38 µM) in [17] and 1.37 µg/mL (≈ 3.93 µM) in [20].

The compound `FC(F)(F)c1cccc(NC(=S)Nc2ccc(Cl)cc2)c1` returned a CC50 in the assay with CCRF-CEM of 12 µM.

`FC(F)(F)c1cccc(NC(=S)Nc2cccc(Br)c2)c1`: the inhibition entry in assay [1], in assay [2], in assay [3], in [4], in assay [5] and in [6] was “Active” throughout. Moreover, the inhibition entry in [7], in assay [8], in assay [9], in assay [10], in assay [11] and in [12] was “Active” each time. Besides, the inhibition result in assay [15], in [16], in assay [18], in assay [19] and in [21] was “Active” throughout. The compound further came in with a 50% cytotoxic concentration (CC50) with CCRF-CEM of 9.3 µM. Also, testing at 4 µg/mL in assay [13] gave an inhibition of 70.1%. In addition, the IC50 in assay [14] worked out at 3.01 µg/mL (≈ 8.02 µM); in assay [17], 3.76 µg/mL (≈ 10 µM); in assay [20], 3.84 µg/mL (≈ 10.2 µM).

Regarding `FC(F)(F)c1cccc(NC(S)=Nc2ccc(Cl)c(Cl)c2)c1`, the CC50 in the assay on CCRF-CEM amounted to 8 µM.

As for `O=C(O)c1cn(C2CC2)c2cc(N3CCNCC3)c(F)cc2c1=O` [CIPROFLOXACIN], the inhibition result in assay [1], in [2], in [3], in [4], in assay [5] and in assay [6] was “Active” each time. Further, the inhibition result in assay [7], in assay [8], in assay [9], in [10], in [11] and in assay [12] was “Active” each time. The inhibition entry in assay [15], in [16], in [18], in [19] and in assay [21] was “Active” in each case. This compound came in with an inhibition at 4 µg/mL in assay [13] of 18.7%. The half-inhibitory concentration (IC50) is 12.9 µg/mL (≈ 39.1 µM) in [14], 22.1 µg/mL (≈ 66.8 µM) in [17] and 11.6 µg/mL (≈ 35 µM) in assay [20].
